ChEMBL document CHEMBL1148481, “Linker length modulates DNA cross-linking reactivity and cytotoxic potency of C8/C8' ether-linked C2-exo-unsaturated pyrrolo[2,1-c][1,4]benzodiazepine (PBD) dimers” (J Med Chem, 2004)

What was measured:
[1] = Compound was tested for percentage inhibition of restriction endonuclease BamH1 enzyme at a concentration of 25 uM;Inhibited
Nucleic Acid [2] = experiment: Thermal stabilization of duplex form of calf thymus DNA after incubation for 0 hours; assay type: functional; conditions: Bos taurus
How it was run: (§1)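 UV melting of calf thymus DNA (100 μM phosphate, 50 μM bp) with ligand at 20 μM (ligand:DNA 1:5) in pH 7.00 buffer (10 mM sodium phosphate, 1 mM EDTA), ≤0.6% v/v MeOH with correction. Samples were preincubated at 37 °C for the stated time, heated at 1 °C/min over 45–98 °C and monitored at 260 nm. ΔTm is the midpoint shift versus free DNA, from at least three determinations.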

Nucleic Acid [3] = experiment: Thermal stabilization of duplex form of calf thymus DNA after incubation for 4 hours; assay type: functional; conditions: Bos taurus; how it was run: as §1
Nucleic Acid [4] = experiment: Compound dose required to induce 50 percent cross linking in naked plasmid pBR322 DNA following incubation with agent for 2 hours at 37 degree C; assay type: functional
How it was run: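 Denatured at 90 °C for 2.5 min in 30% DMSO and run on 0.8% agarose, 40 V, 14–16 h. Autoradiography and laser densitometry of double- vs single-stranded bands gave dose–response curves; mean of ≥3 experiments.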

K562 [5] = experiment: Inhibitory concentration against human K562 leukemia cells following incubation for 1 hour; assay type: functional, cell-based; conditions: K562, 1 h
How it was run: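 K562 cells in RPMI 1640 with 10% FCS and 2 mM glutamine were exposed to drug for 1 h at 37 °C in the dark, then washed. They were plated at 10⁴ cells/well (8 wells per sample) and grown 4 days. MTT was added for 5 h, formazan dissolved in DMSO, and OD read at 550 nm. IC50 is the dose reducing OD to 50% of control.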

[6] = Compound was tested for inhibition of restriction endonuclease BamH1 enzyme at a concentration of 25 uM;Inhibited
How it was run: (§2)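 BamHI protection assay: a 512-bp PvuII plasmid fragment with a single BamHI site (500 ng) was incubated with the PBD (methanol stock 10 mM) for 16 h at 37 °C. It was then digested with BamHI (10 units) for 1 h at 37 °C. Cut and uncut DNA were resolved on a 1% agarose TBE gel, stained with ethidium bromide, and the cut fraction was quantified versus dose.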

Nucleic Acid [7] = experiment: Thermal stabilization of duplex form of calf thymus DNA after incubation for 18 hours; assay type: functional; conditions: Bos taurus; how it was run: as §1
SF-295 = experiment: Compound was tested for 50% growth inhibition against human CNS cancer SF-295 cell line; assay type: functional
MDA-N = experiment: Compound was tested for 50% growth inhibition against human breast cancer MDA-N cell line; assay type: functional
COLO 205 = experiment: Compound was tested for 50% growth inhibition against human colon cancer COLO 205 cell line; assay type: functional
OVCAR-5 = experiment: Compound was tested for 50% growth inhibition against human ovarian cancer OVCAR-5 cell line; assay type: functional
SNB-19 = experiment: Compound was tested for 50% growth inhibition against human CNS cancer SNB-19 cell line; assay type: functional
U-251 = experiment: Compound was tested for 50% growth inhibition against human CNS cancer U251 cell line; assay type: functional
HCC 2998 = experiment: Compound was tested for 50% growth inhibition against human colon cancer HCC2998 cell line; assay type: functional
OVCAR-3 = experiment: Compound was tested for 50% growth inhibition against human ovarian cancer OVCAR-3 cell line; assay type: functional
HT-29 = experiment: Compound was tested for 50% growth inhibition against human colon cancer HT-29 cell line; assay type: functional
SK-OV-3 = experiment: Compound was tested for 50% growth inhibition against human ovarian cancer SK-OV-3 cell line; assay type: functional
HOP-92 = experiment: Compound was tested for 50% growth inhibition against human non-small cell lung cancer […] cell line; assay type: functional
UACC-257 = experiment: Compound was tested for 50% growth inhibition against human melanoma UACC-257 cell line; assay type: functional
TK-10 = experiment: Compound was tested for 50% growth inhibition against human renal cancer TK-10 cell line; assay type: functional
MDA-MB-231 = experiment: Compound was tested for 50% growth inhibition against human breast cancer MDA-MB-231/ATCC cell line; assay type: functional
NCI-H226 = experiment: Compound was tested for 50% growth inhibition against human non-small cell lung cancer NCI-H226 cell line; assay type: functional
OVCAR-8 = experiment: Compound was tested for 50% growth inhibition against human ovarian cancer OVCAR-8 cell line; assay type: functional
SK-MEL-5 = experiment: Compound was tested for 50% growth inhibition against human melanoma SK-MEL-5 cell line; assay type: functional
SW-620 = experiment: Compound was tested for 50% growth inhibition against human colon cancer SW 620 cell line; assay type: functional
ACHN = experiment: Compound was tested for 50% growth inhibition against human renal cancer ACHN cell line; assay type: functional
EKVX = experiment: Compound was tested for 50% growth inhibition against human non-small cell lung cancer EKVX cell line; assay type: functional
LOX IMVI = experiment: Compound was tested for 50% growth inhibition against human melanoma LOXIMVI cell line; assay type: functional
HL-60 = experiment: Compound was tested for 50% growth inhibition against human leukemia […] cell line; assay type: functional
HCT-116 = experiment: Compound was tested for 50% growth inhibition against human colon cancer HCT116 cell line; assay type: functional
PC-3 = experiment: Compound was tested for 50% growth inhibition against human prostate cancer PC-3 cell line; assay type: functional
SR = experiment: Compound was tested for 50% growth inhibition against human leukemia SR cell line; assay type: functional
KM12 = experiment: Compound was tested for 50% growth inhibition against human colon cancer KM12 cell line; assay type: functional
Malme-3M = experiment: Compound was tested for 50% growth inhibition against human melanoma MALME-3M cell line; assay type: functional
T47D = experiment: Compound was tested for 50% growth inhibition against human breast cancer T-47D cell line; assay type: functional
MCF7 = experiment: Compound was tested for 50% growth inhibition against human breast cancer MCF-7 cell line; assay type: functional
UO-31 = experiment: Compound was tested for 50% growth inhibition against human renal cancer UO-31 cell line; assay type: functional
CAKI-1 = experiment: Compound was tested for 50% growth inhibition against human renal cancer CAKI-1 cell line; assay type: functional
IGROV-1 = experiment: Compound was tested for 50% growth inhibition against human ovarian cancer IGROVI cell line; assay type: functional
M14 = experiment: Compound was tested for 50% growth inhibition against human melanoma M14 cell line; assay type: functional
HOP-62 = experiment: Compound was tested for 50% growth inhibition against human non-small cell lung cancer HOP-62 cell line; assay type: functional
SN12C = experiment: Compound was tested for 50% growth inhibition against human renal cancer […] cell line; assay type: functional
A498 = experiment: Compound was tested for 50% growth inhibition against human renal cancer A498 cell line; assay type: functional
K562 [8] = experiment: Dose required to induce 50 percent decrease in tail moment of the DNA of K562 cells following a 1 hour treatment; assay type: functional, Homo sapiens
How it was run: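 Alkaline Comet assay in K562 cells after 1 h drug exposure, done on ice in subdued light. Cells were irradiated (10 Gy), embedded in agarose, lysed 1 h at pH 10.5, held in alkali 45 min and electrophoresed 25 min at pH 12.5. Slides were propidium iodide stained; 25 cells per duplicate slide. Value is the dose giving 50% decrease in tail moment relative to irradiated controls.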

NCI/ADR-RES = experiment: Compound was tested for 50% growth inhibition against human breast cancer NCI/ADR-RES cell line; assay type: functional
NCI-H460 = experiment: Compound was tested for 50% growth inhibition against human non-small cell lung cancer NCI-H460 cell line; assay type: functional
MOLT-4 = experiment: Compound was tested for 50% growth inhibition against human leukemia MOLT-4 cell line; assay type: functional
DU-145 = experiment: Compound was tested for 50% growth inhibition against human prostate cancer DU-145 cell line; assay type: functional
RPMI-8226 = experiment: Compound was tested for 50% growth inhibition against human leukemia RPMI-8226 cell line; assay type: functional
HCT-15 = experiment: Compound was tested for 50% growth inhibition against human colon cancer HCT-15 cell line; assay type: functional
CCRF-CEM = experiment: Compound was tested for 50% growth inhibition against human leukemia CCRF-CEM cell line; assay type: functional
SK-MEL-28 = experiment: Compound was tested for 50% growth inhibition against human melanoma SK-MEL-28 cell line; assay type: functional
NCI-H322M = experiment: Compound was tested for 50% growth inhibition against human non-small cell lung cancer NCI-H322M cell line; assay type: functional
786-0 = experiment: Compound was tested for 50% growth inhibition against human renal cancer 786-0 cell line; assay type: functional
BT-549 = experiment: Compound was tested for 50% growth inhibition against human breast cancer BT-549 cell line; assay type: functional
SF-539 = experiment: Compound was tested for 50% growth inhibition against human CNS cancer SF-539 cell line; assay type: functional
NCI-H23 = experiment: Compound was tested for 50% growth inhibition against human non-small cell lung cancer NCI-H23 cell line; assay type: functional
SF-268 = experiment: Compound was tested for 50% growth inhibition against human CNS cancer SF-268 cell line; assay type: functional
A549 = experiment: Compound was tested for 50% growth inhibition against human non-small cell lung cancer A549/ATCC cell line; assay type: functional
[9] = Compound was tested for inhibition of restriction endonuclease BamH1 enzyme at a concentration of 10 uM;Inhibited; how it was run: as §2
Hs-578T = experiment: Compound was tested for 50% growth inhibition against human breast cancer HS 578T cell line; assay type: functional
[10] = Compound was tested for inhibition of restriction endonuclease BamH1 enzyme at a concentration of 17.5 uM;Inhibited; how it was run: as §2

Cc1ccc2c(c1O)NC(O)C1CC(/C=C/C(N)=O)=CN1C2=O (stereo unspecified)
inhibition [1]: 12%

COc1cc2c(cc1OCCCOc1cc3c(cc1OC)C(=O)N1CCC[C@H]1C=N3)N=C[C@@H]1CCCN1C2=O [DSB-120]
ΔTm (Nucleic Acid [2]): 10.2 °C | ΔTm (Nucleic Acid [3]): 13.1 °C | C50 (Nucleic Acid [4]): 0.055 µM | IC50 (K562 [5]): 200 nM | Activity [6]: Inhibited | ΔTm (Nucleic Acid [7]): 15.1 °C

C=C1C[C@H]2C=Nc3cc(OCCCCCOc4cc5c(cc4OC)C(=O)N4CC(=C)C[C@H]4C=N5)c(OC)cc3C(=O)N2C1
GI50 (SF-295): 0.038 nM | GI50 (MDA-N): 0.209 nM | GI50 (COLO 205): 0.166 nM | GI50 (OVCAR-5): 0.309 nM | GI50 (SNB-19): 0.105 nM | ΔTm (Nucleic Acid [2]): 24.9 °C | GI50 (U-251): 0.0427 nM | GI50 (HCC 2998): 0.186 nM | GI50 (OVCAR-3): 0.2 nM | GI50 (HT-29): 0.224 nM | GI50 (SK-OV-3): 0.162 nM | GI50 (HOP-92): 0.112 nM | GI50 (UACC-257): 0.525 nM | GI50 (TK-10): 0.295 nM | GI50 (MDA-MB-231): 0.371 nM | GI50 (NCI-H226): 0.162 nM | GI50 (OVCAR-8): 0.195 nM | ΔTm (Nucleic Acid [3]): 25.5 °C | C50 (Nucleic Acid [4]): 0.004 µM | GI50 (SK-MEL-5): 0.245 nM | GI50 (SW-620): 0.288 nM | GI50 (ACHN): 0.0251 nM | GI50 (EKVX): 1.58 nM | GI50 (LOX IMVI): 0.0549 nM | GI50 (HL-60): 0.0148 nM | GI50 (HCT-116): 0.174 nM | GI50 (PC-3): 0.617 nM | GI50 (SR): < 1 pM | GI50 (KM12): 0.245 nM | GI50 (Malme-3M): 0.162 nM | GI50 (T47D): 0.0199 nM | GI50 (MCF7): 0.0933 nM | IC50 (K562 [5]): < 1 nM | GI50 (UO-31): 0.251 nM | GI50 (CAKI-1): 0.178 nM | GI50 (IGROV-1): 4.9 pM | GI50 (M14): 0.141 nM | GI50 (HOP-62): 0.117 nM | GI50 (SN12C): 0.0269 nM | GI50 (A498): 0.224 nM | C50 (K562 [8]): 0.009 µM | GI50 (NCI/ADR-RES): 7.94 nM | GI50 (NCI-H460): 0.0955 nM | GI50 (MOLT-4): 0.012 nM | GI50 (DU-145): 0.049 nM | GI50 (RPMI-8226): 0.186 nM | GI50 (HCT-15): 1.74 nM | GI50 (CCRF-CEM): 6.46 pM | GI50 (SK-MEL-28): 0.219 nM | GI50 (NCI-H322M): 0.468 nM | GI50 (786-0): 0.0977 nM | GI50 (BT-549): 0.162 nM | GI50 (SF-539): 0.0363 nM | GI50 (NCI-H23): 0.0832 nM | GI50 (SF-268): 0.0501 nM | ΔTm (Nucleic Acid [7]): 25.8 °C | GI50 (A549): 0.123 nM | Activity [9]: Inhibited | GI50 (Hs-578T): 0.302 nM

C=C1C[C@H]2C=Nc3cc(OCCCOc4cc5c(cc4OC)C(=O)N4CC(=C)C[C@H]4C=N5)c(OC)cc3C(=O)N2C1 [SJG-136]
ΔTm (Nucleic Acid [2]): 25.7 °C | ΔTm (Nucleic Acid [3]): 31.9 °C | C50 (Nucleic Acid [4]): 0.045 µM | Activity [10]: Inhibited | IC50 (K562 [5]): 43 nM | C50 (K562 [8]): 0.03 µM | ΔTm (Nucleic Acid [7]): 33.6 °C

COc1cc2c(cc1OCCCCCOc1cc3c(cc1OC)C(=O)N1CCC[C@H]1C=N3)N=C[C@@H]1CCCN1C2=O
ΔTm (Nucleic Acid [2]): 3.3 °C | ΔTm (Nucleic Acid [3]): 5.9 °C | C50 (Nucleic Acid [4]): 0.07 µM | IC50 (K562 [5]): 500 nM | ΔTm (Nucleic Acid [7]): 9.4 °C

C/C=C1\C[C@H]2C=Nc3cc(O)c(OC)cc3C(=O)N2C1
ΔTm (Nucleic Acid [2]): 1 °C | ΔTm (Nucleic Acid [3]): 2.4 °C | ΔTm (Nucleic Acid [7]): 2.6 °C
